Measurements reported in the M2OR odorant receptor database.
Residue numbers refer to the chain shown, from its start.

Tests used:
Settings in all cases: stereoisomer not certain
OR5DG A156T = test system: T1, OR5DG A156T
T1 sequence (whole entry): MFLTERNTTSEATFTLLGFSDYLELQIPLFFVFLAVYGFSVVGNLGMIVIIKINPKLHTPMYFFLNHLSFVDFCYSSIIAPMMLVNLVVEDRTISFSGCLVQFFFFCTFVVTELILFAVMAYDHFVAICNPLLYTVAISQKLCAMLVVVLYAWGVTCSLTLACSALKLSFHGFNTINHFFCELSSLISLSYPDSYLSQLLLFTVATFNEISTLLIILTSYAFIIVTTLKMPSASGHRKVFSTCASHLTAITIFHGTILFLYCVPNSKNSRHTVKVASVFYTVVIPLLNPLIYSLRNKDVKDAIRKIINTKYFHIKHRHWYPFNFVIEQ
How it was run: (§1)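 Transient luciferase assays in mammalian cell lines were common, though methods varied by source. The values come from published papers and their supplementary material, with extra details from the original authors when needed. Responsive refers to a measured signal the original authors judged statistically different from baseline, and non-responsive (inactive) to the remainder.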

OR5DI = test system: T2, OR5DI
T2 sequence (whole entry): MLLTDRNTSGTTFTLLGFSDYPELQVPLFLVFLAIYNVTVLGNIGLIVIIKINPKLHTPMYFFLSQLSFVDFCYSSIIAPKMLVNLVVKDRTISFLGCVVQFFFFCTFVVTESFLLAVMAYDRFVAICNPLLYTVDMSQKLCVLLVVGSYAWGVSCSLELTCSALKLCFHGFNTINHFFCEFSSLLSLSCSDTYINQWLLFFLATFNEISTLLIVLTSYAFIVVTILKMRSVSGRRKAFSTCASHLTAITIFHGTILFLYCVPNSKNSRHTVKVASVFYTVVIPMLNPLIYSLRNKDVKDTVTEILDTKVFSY
How it was run: as §1

OR5F1 (Homo sapiens) = biological target: T3, OR5F1 (Homo sapiens) (UniProt O95221)
T3 sequence (whole entry): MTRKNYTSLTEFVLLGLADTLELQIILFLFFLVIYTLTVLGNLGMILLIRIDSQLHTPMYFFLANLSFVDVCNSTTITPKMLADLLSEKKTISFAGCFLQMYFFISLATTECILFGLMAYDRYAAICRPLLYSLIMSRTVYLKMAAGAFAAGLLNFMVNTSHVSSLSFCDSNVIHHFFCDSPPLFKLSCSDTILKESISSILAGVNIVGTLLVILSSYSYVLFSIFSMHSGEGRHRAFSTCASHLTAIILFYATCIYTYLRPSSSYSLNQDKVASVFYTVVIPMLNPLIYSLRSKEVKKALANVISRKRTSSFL
How it was run: as §1

OR5F1 = test system: T4, OR5F1
T4 sequence (whole entry): T3 sequence (whole entry) with S294N
How it was run: as §1

OR5H1 (Homo sapiens) = biological target: T5, OR5H1 (Homo sapiens) (UniProt A6NKK0)
T5 sequence (whole entry): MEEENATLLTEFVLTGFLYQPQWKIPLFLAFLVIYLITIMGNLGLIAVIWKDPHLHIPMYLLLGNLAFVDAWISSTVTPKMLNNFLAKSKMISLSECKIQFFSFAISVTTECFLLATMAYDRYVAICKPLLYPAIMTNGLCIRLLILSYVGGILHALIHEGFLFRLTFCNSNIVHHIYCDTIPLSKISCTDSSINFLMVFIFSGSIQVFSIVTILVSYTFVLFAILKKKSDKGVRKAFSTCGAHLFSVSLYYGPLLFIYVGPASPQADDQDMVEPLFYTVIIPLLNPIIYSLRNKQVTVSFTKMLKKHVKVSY
How it was run: as §1

OR5H1 F17L A30T H56Q = test system: T6, OR5H1 F17L A30T H56Q
T6 sequence (whole entry): T5 sequence (whole entry) with F17L, A30T, H56Q
How it was run: as §1

OR5H1 T181N = test system: T7, OR5H1 T181N
T7 sequence (whole entry): T5 sequence (whole entry) with T181N
How it was run: as §1

OR5H14 (Homo sapiens) = biological target: T8, OR5H14 (Homo sapiens) (UniProt A6NHG9)
T8 sequence (whole entry): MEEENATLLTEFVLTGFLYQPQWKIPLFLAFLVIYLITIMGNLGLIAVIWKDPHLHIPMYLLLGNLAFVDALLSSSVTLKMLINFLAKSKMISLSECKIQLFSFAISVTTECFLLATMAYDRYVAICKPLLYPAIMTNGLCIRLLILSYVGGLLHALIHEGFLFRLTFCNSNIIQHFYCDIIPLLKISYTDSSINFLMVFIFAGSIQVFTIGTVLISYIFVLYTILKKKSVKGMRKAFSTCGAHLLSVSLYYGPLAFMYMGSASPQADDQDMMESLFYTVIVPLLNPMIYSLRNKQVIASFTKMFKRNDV
How it was run: as §1

OR5H15 (Homo sapiens) = biological target: T9, OR5H15 (Homo sapiens) (UniProt A6NDH6)
T9 sequence (whole entry): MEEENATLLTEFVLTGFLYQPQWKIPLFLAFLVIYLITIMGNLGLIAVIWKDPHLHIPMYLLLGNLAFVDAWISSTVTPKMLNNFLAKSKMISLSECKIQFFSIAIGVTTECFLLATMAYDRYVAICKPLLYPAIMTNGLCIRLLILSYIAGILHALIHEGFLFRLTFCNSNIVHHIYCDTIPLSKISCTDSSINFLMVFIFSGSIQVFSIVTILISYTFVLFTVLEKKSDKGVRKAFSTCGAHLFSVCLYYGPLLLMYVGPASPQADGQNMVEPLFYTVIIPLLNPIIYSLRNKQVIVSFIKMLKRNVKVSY
How it was run: as §1

OR5H1 = test system: T10, OR5H1
T10 sequence (whole entry): T5 sequence (whole entry) with I153L, T181I
How it was run: as §1

OR5H2 = test system: T11, OR5H2
T11 sequence (whole entry): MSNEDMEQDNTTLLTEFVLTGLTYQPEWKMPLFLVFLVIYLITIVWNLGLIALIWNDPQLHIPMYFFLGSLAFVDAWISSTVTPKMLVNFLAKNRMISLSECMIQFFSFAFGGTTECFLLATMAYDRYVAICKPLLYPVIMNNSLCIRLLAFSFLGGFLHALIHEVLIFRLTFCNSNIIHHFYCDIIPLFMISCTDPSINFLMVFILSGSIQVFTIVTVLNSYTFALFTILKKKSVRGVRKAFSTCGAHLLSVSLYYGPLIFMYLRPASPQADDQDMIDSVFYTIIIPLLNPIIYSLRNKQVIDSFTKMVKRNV
How it was run: as §1

OR5H6 (Homo sapiens) = biological target: T12, OR5H6 (Homo sapiens) (UniProt Q8NGV6)
T12 sequence (whole entry): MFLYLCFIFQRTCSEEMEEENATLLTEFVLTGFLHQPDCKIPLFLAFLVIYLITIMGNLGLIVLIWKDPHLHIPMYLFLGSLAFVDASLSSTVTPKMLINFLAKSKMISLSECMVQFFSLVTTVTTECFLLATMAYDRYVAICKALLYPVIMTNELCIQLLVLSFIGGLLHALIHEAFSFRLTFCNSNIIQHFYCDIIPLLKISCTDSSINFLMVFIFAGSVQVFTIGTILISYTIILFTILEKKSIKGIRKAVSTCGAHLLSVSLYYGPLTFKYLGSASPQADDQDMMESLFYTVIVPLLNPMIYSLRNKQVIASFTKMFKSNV
How it was run: as §1

OR5I1 (Homo sapiens) = biological target: T13, OR5I1 (Homo sapiens) (UniProt Q13606)
T13 sequence (whole entry): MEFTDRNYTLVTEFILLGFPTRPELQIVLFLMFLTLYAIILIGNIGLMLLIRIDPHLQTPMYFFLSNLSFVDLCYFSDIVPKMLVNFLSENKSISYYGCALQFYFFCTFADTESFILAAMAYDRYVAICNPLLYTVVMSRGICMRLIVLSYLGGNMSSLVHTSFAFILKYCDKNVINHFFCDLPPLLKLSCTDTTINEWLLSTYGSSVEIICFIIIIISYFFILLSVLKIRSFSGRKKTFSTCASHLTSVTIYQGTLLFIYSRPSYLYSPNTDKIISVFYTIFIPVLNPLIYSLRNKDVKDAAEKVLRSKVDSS
How it was run: as §1

OR5J2 (Homo sapiens) = biological target: T14, OR5J2 (Homo sapiens) (UniProt Q8NH18)
T14 sequence (whole entry): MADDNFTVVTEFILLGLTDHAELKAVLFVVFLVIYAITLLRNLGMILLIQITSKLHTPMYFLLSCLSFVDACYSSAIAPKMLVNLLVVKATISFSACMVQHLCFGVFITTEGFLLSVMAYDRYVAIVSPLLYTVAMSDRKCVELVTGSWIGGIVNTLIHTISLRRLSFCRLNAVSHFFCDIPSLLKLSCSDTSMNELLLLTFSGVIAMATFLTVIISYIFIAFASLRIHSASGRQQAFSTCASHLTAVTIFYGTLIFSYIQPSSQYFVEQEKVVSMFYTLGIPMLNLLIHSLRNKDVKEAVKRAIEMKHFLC
How it was run: as §1

OR5K1 (Homo sapiens) = biological target: T15, OR5K1 (Homo sapiens) (UniProt Q8NHB7)
T15 sequence (whole entry): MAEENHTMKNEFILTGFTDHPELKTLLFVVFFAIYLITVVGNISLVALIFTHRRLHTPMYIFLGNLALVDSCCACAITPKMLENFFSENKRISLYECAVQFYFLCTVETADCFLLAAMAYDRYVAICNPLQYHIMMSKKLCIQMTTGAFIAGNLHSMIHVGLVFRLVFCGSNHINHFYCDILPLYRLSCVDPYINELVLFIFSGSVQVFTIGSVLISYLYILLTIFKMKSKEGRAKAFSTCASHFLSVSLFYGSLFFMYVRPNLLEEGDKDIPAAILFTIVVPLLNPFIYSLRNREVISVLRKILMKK
How it was run: as §1

OR5K2 (Homo sapiens) = biological target: T16, OR5K2 (Homo sapiens) (UniProt Q8NHB8)
T16 sequence (whole entry): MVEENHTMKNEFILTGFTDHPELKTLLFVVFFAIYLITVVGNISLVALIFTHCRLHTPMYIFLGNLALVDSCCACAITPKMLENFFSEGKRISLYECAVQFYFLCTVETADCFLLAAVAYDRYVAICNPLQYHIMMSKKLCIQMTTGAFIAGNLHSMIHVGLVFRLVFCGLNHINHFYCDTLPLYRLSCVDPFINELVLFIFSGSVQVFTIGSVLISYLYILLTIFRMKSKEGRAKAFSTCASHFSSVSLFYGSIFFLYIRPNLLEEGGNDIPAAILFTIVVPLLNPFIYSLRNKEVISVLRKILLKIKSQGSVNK
How it was run: as §1

OR5K2 L197M = test system: T17, OR5K2 L197M
T17 sequence (whole entry): T16 sequence (whole entry) with L197M
How it was run: as §1

OR5K1 F62L = test system: OR5K1 F62L
Chain of OR5K1 F62L (as listed by the source, stated change not applied): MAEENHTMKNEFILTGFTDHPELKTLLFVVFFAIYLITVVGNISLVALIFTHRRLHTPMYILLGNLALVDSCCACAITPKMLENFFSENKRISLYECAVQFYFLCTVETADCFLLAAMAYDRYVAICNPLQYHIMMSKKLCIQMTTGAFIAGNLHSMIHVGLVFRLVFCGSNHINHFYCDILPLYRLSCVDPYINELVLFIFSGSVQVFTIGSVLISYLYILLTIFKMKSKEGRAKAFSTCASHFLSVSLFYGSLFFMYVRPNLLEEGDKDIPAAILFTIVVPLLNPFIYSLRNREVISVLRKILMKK
How it was run: as §1
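Further: active if original authors judged signal statistically different from baseline.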

CC1=NC(C)C(C)S1 (stereo unspecified)
odorant receptor agonist call (OR5DG A156T): inactive | odorant receptor agonist call (OR5DI): inactive | odorant receptor agonist call (OR5F1 (Homo sapiens)): inactive | odorant receptor agonist call (OR5F1): inactive | odorant receptor agonist call (OR5H1 (Homo sapiens)): inactive | odorant receptor agonist call (OR5H1 F17L A30T H56Q): inactive | odorant receptor agonist call (OR5H1 T181N): inactive | odorant receptor agonist call (OR5H14 (Homo sapiens)): inactive | odorant receptor agonist call (OR5H15 (Homo sapiens)): inactive | odorant receptor agonist call (OR5H1): inactive | odorant receptor agonist call (OR5H2): inactive | odorant receptor agonist call (OR5H6 (Homo sapiens)): inactive | odorant receptor agonist call (OR5I1 (Homo sapiens)): inactive | odorant receptor agonist call (OR5J2 (Homo sapiens)): inactive | odorant receptor agonist call (OR5K1 (Homo sapiens)): active | odorant receptor agonist call (OR5K2 (Homo sapiens)): inactive | odorant receptor agonist call (OR5K2 L197M): inactive

CCOC(C)OCC
odorant receptor agonist call (OR5K1 (Homo sapiens)): inactive

CC1=C(O)C(=O)C(C)O1 (stereo unspecified)
odorant receptor agonist call (OR5DG A156T): inactive | odorant receptor agonist call (OR5DI): inactive | odorant receptor agonist call (OR5F1 (Homo sapiens)): inactive | odorant receptor agonist call (OR5F1): inactive | odorant receptor agonist call (OR5H1 (Homo sapiens)): inactive | odorant receptor agonist call (OR5H1 F17L A30T H56Q): inactive | odorant receptor agonist call (OR5H1 T181N): inactive | odorant receptor agonist call (OR5H14 (Homo sapiens)): inactive | odorant receptor agonist call (OR5H15 (Homo sapiens)): inactive | odorant receptor agonist call (OR5H1): inactive | odorant receptor agonist call (OR5H2): inactive | odorant receptor agonist call (OR5H6 (Homo sapiens)): inactive | odorant receptor agonist call (OR5I1 (Homo sapiens)): inactive | odorant receptor agonist call (OR5J2 (Homo sapiens)): inactive | odorant receptor agonist call (OR5K1 (Homo sapiens)): inactive | odorant receptor agonist call (OR5K2 (Homo sapiens)): inactive | odorant receptor agonist call (OR5K2 L197M): inactive

C=CC(=O)CC=CCC
odorant receptor agonist call (OR5K1 (Homo sapiens)): inactive

CCCCCCO
odorant receptor agonist call (OR5K1 (Homo sapiens)): inactive

CCCCCCCCCC(=O)[O-].[H+]
odorant receptor agonist call (OR5K1 (Homo sapiens)): inactive

Cc1cnc(C)c(C)n1
odorant receptor agonist call (OR5DG A156T): inactive | odorant receptor agonist call (OR5DI): inactive | odorant receptor agonist call (OR5F1 (Homo sapiens)): inactive | odorant receptor agonist call (OR5F1): inactive | odorant receptor agonist call (OR5H1 (Homo sapiens)): inactive | odorant receptor agonist call (OR5H1 F17L A30T H56Q): inactive | odorant receptor agonist call (OR5H1 T181N): inactive | odorant receptor agonist call (OR5H14 (Homo sapiens)): inactive | odorant receptor agonist call (OR5H15 (Homo sapiens)): inactive | odorant receptor agonist call (OR5H1): inactive | odorant receptor agonist call (OR5H2): inactive | odorant receptor agonist call (OR5H6 (Homo sapiens)): inactive | odorant receptor agonist call (OR5I1 (Homo sapiens)): inactive | odorant receptor agonist call (OR5J2 (Homo sapiens)): inactive | odorant receptor agonist call (OR5K1 (Homo sapiens)): active | odorant receptor agonist call (OR5K1 F62L): active | odorant receptor agonist call (OR5K2 (Homo sapiens)): inactive | odorant receptor agonist call (OR5K2 L197M): inactive

CCCCCC(=O)OCC
odorant receptor agonist call (OR5K1 (Homo sapiens)): inactive

CCCCC(S)C(C)CO (stereo unspecified)
odorant receptor agonist call (OR5F1 (Homo sapiens)): inactive | odorant receptor agonist call (OR5H1 (Homo sapiens)): inactive | odorant receptor agonist call (OR5H14 (Homo sapiens)): inactive | odorant receptor agonist call (OR5H15 (Homo sapiens)): inactive | odorant receptor agonist call (OR5H2): inactive | odorant receptor agonist call (OR5H6 (Homo sapiens)): inactive | odorant receptor agonist call (OR5J2 (Homo sapiens)): inactive | odorant receptor agonist call (OR5K1 (Homo sapiens)): inactive | odorant receptor agonist call (OR5K2 (Homo sapiens)): inactive
